The data set in a line: Toxicity liver stage against HepG2, at 10uM. It is filed as cell-based. Set-up: test concentration 10 uM, cell line HepG2-A16-CD81EGFP. The following applies: human, HepG2-A16-CD81EGFP cells; read-out: INHIBITION
Put shortly:
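Uninfected HepG2-A16-CD81EGFP cells, 3 × 10^3 per well, 1536-well, plated on prespotted compound at 10 μM final, parasite-free screening media added to match infected plates; puromycin 10 μM positive, DMSO 0.5% negative; run in parallel with 48 h PbLuc assay at 37 °C, 5% CO2; viability by CellTiter-Glo luminescence, normalized to controls.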

Take `COc1ccccc1CC(=O)N1CCCC(n2nc(C)cc2C)C1` (configuration not stated): the cytotoxicity at 10 µM is -4.48%.
In the case of `O=C(c1cscn1)N1C[C@@H]2C[C@@H](c3nnc(C4CC4)o3)O[C@@H]2C1`, the cytotoxicity at 10 µM is -16.9%.
Regarding `Cc1cc(CNc2ccc(C(F)(F)F)cc2)no1`, the cytotoxicity at 10 µM is -54%.
In the case of `CCNC(=O)N(Cc1cccc(OC)c1)C1CCC(O)CC1` (configuration not stated) it was -4.83%.
Take `CN1CCN(c2nc(-c3cnn(C)c3)cs2)CC1`: the cytotoxicity at 10 µM is -0.186%.
The same measure for `O=C(c1ccco1)N1CCO[C@@H]2CN(CC3CC3)CC[C@@H]2C1`: -67.9%.
In the case of `Cc1nc(C)n(CC2CCCN(CCCOc3ccccc3)C2)n1` (configuration not stated), the cytotoxicity at 10 µM was found to be 3.15%.
Turning to `CS(=O)(=O)CC(=O)N1C[C@H]2CCC[C@@]2(COCc2ccccn2)C1`, the cytotoxicity at 10 µM came out at 4.35%.
As for `Cc1ccc(-c2noc(CN3CCOC(CN(C)C)C3)n2)cc1F` (configuration not stated), the cytotoxicity at 10 µM was -5.48%.
For the compound `C[C@H](NC(=O)C1(N(C)Cc2ccccc2)Cc2ccccc2C1)C(N)=O`, the cytotoxicity at 10 µM was 0.521%.
The same measure for `CN(C)c1ncc(I)c(C2CCCCN2S(C)(=O)=O)n1` (configuration not stated): 5.09%; for `CCC1COCCN1C(=O)CNC(=O)c1ccsc1` (configuration not stated): 4.53%.
`CN1CCN(C(=O)c2csnn2)c2ccccc21`: the cytotoxicity at 10 µM was -1.15%.
In the case of `Cc1ccc(N2C[C@@H]3CN(Cc4csc(C)n4)CCO[C@@H]3C2)nn1` it was 7.64%.
In the case of `Cc1cn2nc(N3CCCC3Cn3nc(C)cc3C)sc2n1` (configuration not stated), the cytotoxicity at 10 µM was -1.32%.
With `O=C(O)Cc1cnc(-c2c(Cl)cccc2Cl)s1`, the cytotoxicity at 10 µM came out at 2.84%.
For `Cc1ncc(CNC(=O)Cc2ccc(Cl)cc2)c(C2CCCN2C)n1` (configuration not stated), the cytotoxicity at 10 µM was -0.696%.
For the compound `CC(NC(N)=O)C(=O)Nc1ccc(OCc2cccc(F)c2)c(F)c1` (configuration not stated), the cytotoxicity at 10 µM was -12.3%.
In the case of `CC(C)[C@@H]1CN(Cc2ccccc2C#N)C[C@H]1N(C)C`, the cytotoxicity at 10 µM was -18.7%.
On to `NC(=O)CN(Cc1ccc(Br)cc1)C(=O)c1ccccn1`, for which the cytotoxicity at 10 µM was determined as 6.85%.
On to `Cc1ccccc1C(=O)N1C[C@@H]2COC[C@]2(COCc2cccnc2)C1`, for which the cytotoxicity at 10 µM came to 4.44%.
For `CS(=O)(=O)N1CCCCCC1C1CCN(Cc2nc(C3CC3)no2)CC1` (configuration not stated), the cytotoxicity at 10 µM is -4.09%.
For the compound `CC(C)(CNC1CCCN(Cc2ccccn2)C1)CN1CCOCC1` (configuration not stated), the cytotoxicity at 10 µM was 5.91%.
As for `O=C1CC2(CCCC2)CC(=O)N1Cc1ncccn1`, the cytotoxicity at 10 µM came out at 1.27%.
As to `O=C(c1ccccc1)N1C[C@H]2CC[C@@H](C1)N(C(=O)CN1CCOCC1)C2`, the cytotoxicity at 10 µM stood at 9.23%.
`Clc1ccc(CN2CCCCC2Cn2cncn2)c2ncccc12` (configuration not stated): the cytotoxicity at 10 µM is -4.66%.
The same measure for `Cc1ccc(F)c(OC2(C(=O)O)CCN(C(=O)c3ccncc3)CC2)c1`: 5.03%; for `Cc1nn(C)cc1-c1cc(C(F)(F)F)nc(NC2CCN(C)CC2)n1`: 11.7%.
In the case of `Cc1noc(C)c1CN(C)C(=O)c1cnc(C2CC2)nc1O` it was -4.65%; in that of `CCC(C)CNc1ccc2oc(COC)nc2c1` (configuration not stated), -22.4%; in that of `O=C(N1CCCC1)N1CCn2c(nnc2C2CCCN2)C1` (configuration not stated), 4.12%.
Take `c1cncc(CNc2cncc(C3CCCN3)n2)c1` (configuration not stated): the cytotoxicity at 10 µM came out at 9.93%.
For `O=C(NCC1CC1)C1=NOC2(CCN(S(=O)(=O)c3ccc(F)cc3)C2)C1` (configuration not stated), the cytotoxicity at 10 µM stood at 3.25%.
Take `COc1c(CNCc2ccc(N3CCOCC3)nc2)c(C)nn1C`: the cytotoxicity at 10 µM worked out at 9.5%.
Consider `CCCC(C)(C)NC(=O)CCN1CCOC1=O`, for which the cytotoxicity at 10 µM was -8.94%.
With `CCOc1ccccc1CC(=O)N1C[C@@H](C(=O)O)[C@H](c2ccncc2)C1`, the cytotoxicity at 10 µM turned out to be 9.15%.
Regarding `CCCNC(=O)[C@@H]1CCCN1[C@@H](C(=O)NC)C1CC1`, the cytotoxicity at 10 µM stood at 1.32%.
As to `COc1ccc(C(=O)NS(C)(=O)=O)cc1-c1ccccc1`, the cytotoxicity at 10 µM was -0.0142%.
As for `CCOC(=O)c1n[nH]cc1-c1cncn1CCCn1nc(C)cc1C`, the cytotoxicity at 10 µM was -2.73%.
For the compound `CC(=O)NCc1noc2c1CN(Cc1cccs1)CC2`, the cytotoxicity at 10 µM is -5.18%.
As to `O=C(O)C[C@@H]1CCN(C(=O)C2CCCC2)C[C@@H]1CCN1CCCCC1`, the cytotoxicity at 10 µM is -6.51%.
As to `O=C(c1ccc[nH]1)N1CCO[C@]2(CCC[C@@H]2COc2cccnc2)C1`, the cytotoxicity at 10 µM stood at 9.46%.
Consider `C=C(C)COc1ccccc1NC(=O)N1CCCCC1CO` (configuration not stated), for which the cytotoxicity at 10 µM is -8.06%.
As for `Cc1nnc2n1CCN(Cc1ccc3c(c1)OCCO3)C2`, the cytotoxicity at 10 µM is -8.95%.
With `Cc1cc(-c2nccs2)nc(C2CCN(Cc3ccncc3)CC2)n1`, the cytotoxicity at 10 µM turned out to be 8.6%.
For `CC(N)Cc1ccccc1Sc1ccccc1` (configuration not stated), the cytotoxicity at 10 µM worked out at 5.41%.
Turning to `Cc1cc(Br)ccc1C(=O)NCCN1CCCCCC1`, the cytotoxicity at 10 µM is -11.6%.
As to `Cc1cc(C)n(-c2ccc(N3CCC4(CC3)OCC(C)O4)nc2)n1` (configuration not stated), the cytotoxicity at 10 µM was -1.39%.
In the case of `NC(=O)[C@@H]1Cc2ccccc2CN1CCc1cccs1` it was 0.436%.
As to `CC1CCC2(CC1)NC(=O)c1cc(Br)ccc1-n1nnnc12` (configuration not stated), the cytotoxicity at 10 µM came to 10.1%.
With `CC(C)CN1CCN(C(=O)NCc2cccnc2-n2cccn2)CC1`, the cytotoxicity at 10 µM was determined as 7.29%.
Consider `CCS(=O)(=O)Nc1ccc2[nH]c(C3CCC3)nc2c1`, for which the cytotoxicity at 10 µM is -13.2%.
Take `Cc1ccc(N2CCC3(CN(Cc4cccs4)CCC3(F)F)C2)nn1` (configuration not stated): the cytotoxicity at 10 µM stood at 8.39%.
In the case of `COc1cc(C)sc1C(=O)NCCNc1ccccc1`, the cytotoxicity at 10 µM was -7.64%.
On to `COCCN1CCN(Cc2cnc(C(C)C)nc2)CC1`, for which the cytotoxicity at 10 µM was determined as 10.6%.
Consider `CC(=O)NC[C@H]1COCc2nc3c(C)cccc3n21`, for which the cytotoxicity at 10 µM worked out at 8.65%.
As for `O=C(c1ccco1)N1CCOCC2(C1)CN(c1ccccc1)C(=O)CO2` (configuration not stated), the cytotoxicity at 10 µM is -10.1%.
In the case of `C[C@@H]1C[C@H](C(F)(F)F)n2nc(C3CCN(S(=O)(=O)N(C)C)CC3)cc2N1`, the cytotoxicity at 10 µM is -17.9%.
For the compound `O=C(CN1CCOC(Cn2cccn2)C1)NCc1cccs1` (configuration not stated), the cytotoxicity at 10 µM was -6.88%.
`CC(NC(=O)NCCNc1cnccn1)c1cccs1` (configuration not stated): the cytotoxicity at 10 µM was -3.79%.
In the case of `O=C(NC1CCCCC1)N1CCc2onc(COc3cccnc3)c2C1`, the cytotoxicity at 10 µM is -69.9%.
Consider `COCC1c2nnn(CC3CC3)c2CCN1Cc1ccncc1` (configuration not stated), for which the cytotoxicity at 10 µM worked out at 3.37%.
As to `CC1CCN(CCNC(=O)c2ccn(-c3ccc(F)cc3)n2)CC1`, the cytotoxicity at 10 µM was -15.6%.
Regarding `COc1c(CNCC(O)c2cccc(F)c2)c(C(C)C)nn1C` (configuration not stated), the cytotoxicity at 10 µM came out at 2.31%.
The same measure for `CSc1nnc(CNC(=O)Nc2ccccc2Br)n1C`: 1.31%.
For the compound `OC1(CNc2ccc(Br)cn2)CCOCC1`, the cytotoxicity at 10 µM came out at 6.91%.
Consider `O=C(C1CCOC1)N1C[C@H]2CN(Cc3ccccn3)C[C@H]2C1` (some centres not stated), for which the cytotoxicity at 10 µM was determined as 1.03%.
`CCn1cc(CN2CCCN(C(=O)c3ccc(C#N)cc3)CC2)cn1`: the cytotoxicity at 10 µM came to 1.8%.
For `CCN(Cc1ccccc1Cl)Cn1nc(C)c2c(C)onc2c1=O`, the cytotoxicity at 10 µM was -2.34%.
`NC(=O)CCC1CCCN(c2ccc3ccc(F)cc3n2)C1` (configuration not stated): the cytotoxicity at 10 µM was -0.386%.
With `CS(=O)(=O)CCSCc1cccc2cccnc12`, the cytotoxicity at 10 µM is -6.64%.
Consider `CC(C)(O)CCc1ccc(C(=O)NCCC2CCOC2)cc1` (configuration not stated), for which the cytotoxicity at 10 µM was 0.824%.

The record behind these values is ChEMBL document CHEMBL4513216, “Probing the Open Global Health Chemical Diversity Library for Multistage-Active Starting Points for Next-Generation Antimalarials” (ACS Infect Dis, 2020).
